Source: ChEMBL document CHEMBL3244396, “Synthesis and antileukemic activity of 5-substituted 2,3-dihydro-6,7-bis(hydroxymethyl)-1H-pyrrolizine diesters” (J Med Chem, 1977)
≈ marks a conversion by molar mass, not a printed value.

What was measured:
[1] = tested on: L1210; experiment: Antileukemic activity against mouse L1210 cells allografted in female BDF1 mouse assessed as host mean survival time at 200 mg/kg, ip administered daily for 9 days as Klucel suspension starting 24 hrs after tumor inoculation relative to control; type: functional; conditions: route intraperitoneal
In short: (§1)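 L1210 leukemia given as an ascitic fluid cell inoculum, ip, to mice of the strain and sex in each line. Test material was given ip for nine daily doses starting 24 h after inoculation, in a Klucel (hydroxypropylcellulose) suspension. Read-out is mean survival time as %T/C versus controls, with >125 taken as significant.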

[2] = tested on: P388; experiment: Antitumor activity against mouse P388 cells allografted in female CDF1 mouse assessed as change in body weight at 50 mg/kg, ip administered daily for 9 days as Klucel suspension starting 24 hrs after tumor inoculation; type: functional; conditions: route intraperitoneal
In short: (§2)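 Ascitic fluid carrying P388 cells was inoculated ip. Compound was given ip in nine daily doses, starting 24 h after inoculation, in Klucel (hydroxypropylcellulose) suspension or in saline with Tween-80. Body-weight difference (treated minus control) was recorded on day 5. Survival was scored as %T/C of median survival time, and 30-day survival counted as cure.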

[3] = tested on: L1210; experiment: Antileukemic activity against mouse L1210 cells allografted in female BDF1 mouse assessed as change in body weight at 100 mg/kg, ip administered daily for 9 days as Klucel suspension starting 24 hrs after tumor inoculation; type: functional; conditions: route intraperitoneal
In short: (§3)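 Ascitic fluid carrying L1210 cells was inoculated ip. Compound was given ip as a Klucel (hydroxypropylcellulose) suspension in nine daily doses, starting 24 h after inoculation. Body-weight difference (treated minus control) was recorded on day 5. Survival was scored as %T/C of mean survival time.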

[4] = tested on: Mus musculus; experiment: Toxicity in female CDF1 mouse allografted with mouse P388 cells assessed as animal survival at 50 mg/kg, ip administered daily for 9 days as Klucel suspension starting 24 hrs after tumor inoculation; type: organism-based; design: dose 50 mg/kg, route intraperitoneal; conditions: in vivo
In short: (§4)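 P-388 leukemia ascitic fluid inoculated ip. Compound given ip as a suspension in Klucel (hydroxypropylcellulose), once daily for nine doses beginning 24 h post-inoculation. Acute toxicity assessed as toxicity-day survivors per group. Survival was followed up to 30 days, with 30-day survival counted as "cure". Follows NCI screening protocols.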

[5] = tested on: L1210; experiment: Antileukemic activity against mouse L1210 cells allografted in female BDF1 mouse assessed as host mean survival time at 100 mg/kg, ip administered daily for 9 days as Klucel suspension starting 24 hrs after tumor inoculation relative to control; type: functional; conditions: route intraperitoneal; in short: as §1
[6] = tested on: Mus musculus; experiment: Toxicity in female CDF1 mouse allografted with mouse P388 cells assessed as animal survival at 100 mg/kg, ip administered daily for 9 days as Klucel suspension starting 24 hrs after tumor inoculation; type: organism-based; design: dose 100 mg/kg, route intraperitoneal; conditions: in vivo; in short: as §4
[7] = Cytotoxicity against human 9KB cells treated as ethanol solution; type: functional; conditions: read-out: ED50 (the source's name)
In short: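 Compound applied as an ethanol solution; activity read out as ED50 under the general screening protocol.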

[8] = tested on: P388; experiment: Antitumor activity against mouse P388 cells allografted in female CDF1 mouse assessed as disease cures by measuring 30-days host survival at 200 mg/kg, ip administered daily for 9 days as Klucel suspension starting 24 hrs after tumor inoculation relative to control; type: functional; conditions: route intraperitoneal
In short: (§5)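 P388 leukemia given as an ascitic fluid cell inoculum, ip, to mice of the strain and sex in each line. Nine daily ip doses were given in a Klucel (hydroxypropylcellulose) suspension, starting 24 h after inoculation. Read-out is median survival time as %T/C, with >125 taken as significant; a "cure" means 30-day survival.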

[9] = tested on: L1210; experiment: Antileukemic activity against mouse L1210 cells allografted in female BDF1 mouse assessed as change in body weight at 50 mg/kg, ip administered daily for 9 days as Klucel suspension starting 24 hrs after tumor inoculation; type: functional; conditions: route intraperitoneal; in short: as §3
[10] = tested on: Mus musculus; experiment: Toxicity in female BDF1 mouse allografted with mouse L1210 cells assessed as animal survival at 100 mg/kg, ip administered daily for 9 days as Klucel suspension starting 24 hrs after tumor inoculation measured on fifth day; type: organism-based; design: dose 100 mg/kg, route intraperitoneal; conditions: in vivo
In short: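 Female BDF1 mice bearing ip ascitic L1210 inoculum got nine daily ip doses in a Klucel suspension, starting 24 h after tumor inoculation. Toxicity was scored as toxicity-day survivors out of the group, recorded on the fifth day. Animal weight difference (T − C) was also tabulated.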

[11] = tested on: P388; experiment: Antitumor activity against mouse P388 cells allografted in female CDF1 mouse assessed as disease cures by measuring 30-days host survival at 100 mg/kg, ip administered daily for 9 days as Klucel suspension starting 24 hrs after tumor inoculation relative to control; type: functional; conditions: route intraperitoneal; in short: as §5
[12] = tested on: Mus musculus; experiment: Toxicity in female BDF1 mouse allografted with mouse L1210 cells assessed as animal survival at 50 mg/kg, ip administered daily for 9 days as Klucel suspension starting 24 hrs after tumor inoculation measured on fifth day; type: organism-based; design: dose 50 mg/kg, route intraperitoneal; conditions: in vivo
In short: (§6)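 L1210 leukemia passaged as ascitic fluid and inoculated ip. Test agent given ip as a Klucel (hydroxypropylcellulose) suspension, nine daily doses starting 24 h after tumor inoculation. Acute toxicity read as toxicity-day survivors per group (out of 6), recorded on day 5. Animal weight difference T − C was also recorded. Follows NCI screening protocols.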

[13] = tested on: P388; experiment: Antitumor activity against mouse P388 cells allografted in female CDF1 mouse assessed as change in body weight at 100 mg/kg, ip administered daily for 9 days as Klucel suspension starting 24 hrs after tumor inoculation; type: functional; conditions: route intraperitoneal; in short: as §2
[14] = tested on: P388; experiment: Antitumor activity against mouse P388 cells allografted in female CDF1 mouse assessed as disease cures by measuring 30-days host survival at 50 mg/kg, ip administered daily for 9 days as Klucel suspension starting 24 hrs after tumor inoculation relative to control; type: functional; conditions: route intraperitoneal; in short: as §5
[15] = tested on: P388; experiment: Antitumor activity against mouse P388 cells allografted in female CDF1 mouse assessed as change in body weight at 200 mg/kg, ip administered daily for 9 days as Klucel suspension starting 24 hrs after tumor inoculation; type: functional; conditions: route intraperitoneal; in short: as §2
[16] = tested on: L1210; experiment: Antileukemic activity against mouse L1210 cells allografted in female BDF1 mouse assessed as host mean survival time at 50 mg/kg, ip administered daily for 9 days as Klucel suspension starting 24 hrs after tumor inoculation relative to control; type: functional; conditions: route intraperitoneal; in short: as §1
[17] = tested on: Mus musculus; experiment: Toxicity in female CDF1 mouse allografted with mouse P388 cells assessed as animal survival at 200 mg/kg, ip administered daily for 9 days as Klucel suspension starting 24 hrs after tumor inoculation; type: organism-based; design: dose 200 mg/kg, route intraperitoneal; conditions: in vivo; in short: as §4
[18] = tested on: L1210; experiment: Antileukemic activity against mouse L1210 cells allografted in female BDF1 mouse assessed as change in body weight at 200 mg/kg, ip administered daily for 9 days as Klucel suspension starting 24 hrs after tumor inoculation; type: functional; conditions: route intraperitoneal; in short: as §3
[19] = tested on: Mus musculus; experiment: Toxicity in female BDF1 mouse allografted with mouse L1210 cells assessed as animal survival at 200 mg/kg, ip administered daily for 9 days as Klucel suspension starting 24 hrs after tumor inoculation measured on fifth day; type: organism-based; design: dose 200 mg/kg, route intraperitoneal; conditions: in vivo; in short: as §6
[20] = tested on: P388; experiment: Antitumor activity against mouse P388 cells allografted in female BDF1 mouse assessed as change in body weight at 25 mg/kg, ip administered daily for 9 days as Klucel suspension starting 24 hrs after tumor inoculation; type: functional; conditions: route intraperitoneal; in short: as §2
[21] = tested on: P388; experiment: Antitumor activity against mouse P388 cells allografted in female BDF1 mouse assessed as disease cures by measuring 30-days host survival at 25 mg/kg, ip administered daily for 9 days as Klucel suspension starting 24 hrs after tumor inoculation relative to control; type: functional; conditions: route intraperitoneal; in short: as §5
[22] = tested on: P388; experiment: Antitumor activity against mouse P388 cells allografted in female BDF1 mouse assessed as change in body weight at 12.5 mg/kg, ip administered daily for 9 days as Klucel suspension starting 24 hrs after tumor inoculation; type: functional; conditions: route intraperitoneal; in short: as §2
[23] = tested on: Mus musculus; experiment: Toxicity in female BDF1 mouse allografted with mouse P388 cells assessed as animal survival at 12.5 mg/kg, ip administered daily for 9 days as Klucel suspension starting 24 hrs after tumor inoculation; type: organism-based; design: dose 12.5 mg/kg, route intraperitoneal; conditions: in vivo; in short: as §4
[24] = tested on: P388; experiment: Antitumor activity against mouse P388 cells allografted in female BDF1 mouse assessed as disease cures by measuring 30-days host survival at 12.5 mg/kg, ip administered daily for 9 days as Klucel suspension starting 24 hrs after tumor inoculation relative to control; type: functional; conditions: route intraperitoneal; in short: as §5
[25] = tested on: Mus musculus; experiment: Toxicity in female BDF1 mouse allografted with mouse P388 cells assessed as animal survival at 25 mg/kg, ip administered daily for 9 days as Klucel suspension starting 24 hrs after tumor inoculation; type: organism-based; design: dose 25 mg/kg, route intraperitoneal; conditions: in vivo; in short: as §4

| Compound | T/C [1] [%] | Activity [2] [g] | Activity [3] [g] | Activity [4] | T/C [5] [%] | Activity [6] | EC50 [7] [µg/mL] | T/C [8] [%] | Activity [9] [g] | Activity [10] | T/C [11] [%] | Activity [12] | Activity [13] [g] | T/C [14] [%] | Activity [15] [g] | T/C [16] [%] | Activity [17] | Activity [18] [g] | Activity [19] | further results |
| --- | --- | --- | --- | --- | --- | --- | --- | --- | --- | --- | --- | --- | --- | --- | --- | --- | --- | --- | --- | --- |
| CC(=O)OCc1c(COC(C)=O)c(C(F)(F)F)n2c1CCC2 | 98 | 2.1 | -0.6 | Non-toxic | 100 | Non-toxic | 2.4 (≈ 7.52 µM) | 104 | -1 | Non-toxic | 93 | Non-toxic | 1.8 | 90 | 1.1 | 107 | Non-toxic | -0.8 | Non-toxic | – |
| CNC(=O)OCc1c(COC(=O)NC)c(C(F)(F)F)n2c1CCC2 | 98 | 1.4 | -0.8 | Non-toxic | 100 | Non-toxic | 2.5 (≈ 7.16 µM) | 82 | -0.1 | Non-toxic | 116 | Non-toxic | -0.4 | 117 | -1.5 | 104 | – | -0.2 | Non-toxic | – |
| CC(=O)OCc1c(COC(C)=O)c(-c2ccc(Cl)c(Cl)c2)n2c1CCC2 | 100 | -0.7 | -2.2 | Non-toxic | 104 | Non-toxic | > 100 | 127 | -1.1 | Non-toxic | 122 | Non-toxic | -1 | 141 | -3 | 100 | Non-toxic | -3.3 | Non-toxic | Activity [20]: 1.2 g; T/C [21]: 125%; Activity [22]: 1.2 g; Activity [23]: Non-toxic; T/C [24]: 114%; Activity [25]: Non-toxic |
